IC50 and Relative activity data for twelve molecules are collected here from ChEMBL document CHEMBL1126823, “Benextramine-neuropeptide Y receptor interactions: contribution of the benzylic moieties to [3H]neuropeptide Y displacement activity” (J Med Chem, 1993).

A short description of assay [1]: Binding affinity against rat NPY receptor by using [3H]NPY as radioligand. Put shortly:
(§1)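 Male Sprague-Dawley rat (250-300 g) brain membrane homogenate (1.2-1.6 mg protein/mL) incubated with 1.0 nM [3H]NPY and analog 10^-3 to 10^-7 M in Krebs-Ringer bicarbonate/50 mM phosphate, 0.1% BSA, 0.05% bacitracin, pH 7.4, 90 min at 25 °C. Nonspecific binding defined with 1 µM NPY. Filtration onto PEI-treated glass-fiber filters, scintillation counting. IC50 from competitive binding isotherm fit.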

The next assay is filed under the species Rattus norvegicus. The assay can be described thus: Displacement of [3H]NPY from rat brain NPY receptor compared to benextramine. Put shortly:
as §1

A short description of assay [2]: Relative potency of compound at alpha-adrenoceptor to that of benextramine was measured by ability to antagonize the effect of epinephrine on the contractions of the electrically stimulated rat vas deferens. Format: tissue-based.

For `COc1cccc(CNCCCCCCNCCSSCCNCCCCCCNCc2cccc(OC)c2)c1`, the IC50 in assay [1] was 21.5 µM. Further, the Relative activity was determined as 2.7 in the assay filed under Rattus norvegicus and 0.72 in assay [2].

As to `c1ccc2cc(CNCCCCCCNCCSSCCNCCCCCCNCc3ccc4ccccc4c3)ccc2c1`, the IC50 in assay [1] amounted to 31.3 µM. The Relative activity in the assay filed under Rattus norvegicus turned out to be 1.8; in assay [2], 0.27.

In assay [1], `Oc1cccc(CNCCCCCCNCCSSCCNCCCCCCNCc2cccc(O)c2)c1` displayed an IC50 of 20.3 µM. In addition, the Relative activity came out at 2.8 in the assay filed under Rattus norvegicus and 0.24 in assay [2].

`COc1ccccc1CNCCCCCCNCCSSCCNCCCCCCNCc1ccccc1OC` [BENEXTRAMINE]: in assay [1], the IC50 is 57.6 µM. In addition, the Relative activity (in the assay filed under Rattus norvegicus; in assay [2]) was 1 throughout.

Regarding `Clc1ccccc1CNCCCCCCNCCSSCCNCCCCCCNCc1ccccc1Cl`, the IC50 in assay [1] amounted to 79.9 µM. The Relative activity was 0.7 in the assay listed under Rattus norvegicus and 0.44 in assay [2].

On to `c1ccc(CNCCCCCCNCCSSCCNCCCCCCNCc2ccccc2)cc1`, for which the IC50 in assay [1] is 191 µM. Besides, the Relative activity came to 0.3 in the assay filed under Rattus norvegicus and 0.9 in assay [2].

`Oc1ccc(CNCCCCCCNCCSSCCNCCCCCCNCc2ccc(O)cc2)cc1` had an IC50 in assay [1] of 162 µM. Further, the Relative activity in the assay filed under Rattus norvegicus was determined as 0.4; in assay [2], 0.14.

Regarding `NCCCCCCNCCSSCCNCCCCCCN`, in assay [1], the IC50 is more than 1400 µM. The results for the Relative activity (in the assay filed under Rattus norvegicus; in assay [2]) were less than 0.04 and 0.27, respectively.

In the case of `Clc1cccc(CNCCCCCCNCCSSCCNCCCCCCNCc2cccc(Cl)c2)c1`, the IC50 in assay [1] was determined as 46.7 µM. Besides, the Relative activity was found to be 1.2 in the assay filed under Rattus norvegicus and 0.46 in assay [2].

Regarding `Oc1ccccc1CNCCCCCCNCCSSCCNCCCCCCNCc1ccccc1O`, the IC50 in assay [1] turned out to be 50.6 µM. The Relative activity in the assay filed under Rattus norvegicus came to 1.1; in assay [2] it was 0.36.

In assay [1], `COc1ccc(CNCCCCCCNCCSSCCNCCCCCCNCc2ccc(OC)cc2)cc1` displayed an IC50 of 44.1 µM. In addition, the Relative activity was 1.3 in the assay listed under Rattus norvegicus and 0.81 in assay [2].

In assay [1], `Clc1ccc(CNCCCCCCNCCSSCCNCCCCCCNCc2ccc(Cl)cc2)cc1` came in with an IC50 of 37.8 µM. Also, the Relative activity in the assay listed under Rattus norvegicus turned out to be 1.5; in assay [2], 0.5.
